In test [1] the target is T1, Alpha-2A adrenergic receptor (Homo sapiens) (UniProt P08913).
T1 sequence (whole entry): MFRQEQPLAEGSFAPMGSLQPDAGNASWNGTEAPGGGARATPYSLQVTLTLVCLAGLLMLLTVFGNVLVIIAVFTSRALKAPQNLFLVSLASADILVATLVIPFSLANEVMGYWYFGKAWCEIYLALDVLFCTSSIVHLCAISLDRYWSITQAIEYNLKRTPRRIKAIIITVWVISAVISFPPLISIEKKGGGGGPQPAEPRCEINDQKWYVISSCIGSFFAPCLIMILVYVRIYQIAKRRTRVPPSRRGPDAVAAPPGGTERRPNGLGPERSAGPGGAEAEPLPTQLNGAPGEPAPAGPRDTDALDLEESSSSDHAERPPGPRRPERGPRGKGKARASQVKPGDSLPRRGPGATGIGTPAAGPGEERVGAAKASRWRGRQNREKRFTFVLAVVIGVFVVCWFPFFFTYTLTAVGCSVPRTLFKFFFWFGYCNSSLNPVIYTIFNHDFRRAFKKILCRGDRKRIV
The test can be described thus: Displacement of [3H]clonidine from alpha2A adrenergic receptor at 10 uM after 40 mins by scintillation counting analysis.

In test [2] the target is 5-hydroxytryptamine receptor 2B (Homo sapiens) (UniProt P41595). The experiment in a line: Displacement of [3H]LSD from human recombinant 5-HT2B receptor at 10 uM after 1.5 hrs by scintillation counting analysis. The gist of the method: (§1)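 NIMH-PDSP primary screen using membranes from transiently or stably transfected cell lines (e.g., HEK293, COS, CHO, NIH3T3). Compound at 10 μM final. Reference compounds: chlorpromazine (5-HT2A), methysergide (5-HT2B), LY278584 (5-HT3), oxymetazoline (α2A), prazosin (α2C), atropine (M4). Mean % inhibition of radioligand specific binding, N = 4.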
(In general: In a radioligand displacement assay an active substance lowers the binding of a labelled ligand.)

Test [3] addresses T2, 5-hydroxytryptamine receptor 3A (Homo sapiens) (UniProt P46098).
T2 sequence (whole entry): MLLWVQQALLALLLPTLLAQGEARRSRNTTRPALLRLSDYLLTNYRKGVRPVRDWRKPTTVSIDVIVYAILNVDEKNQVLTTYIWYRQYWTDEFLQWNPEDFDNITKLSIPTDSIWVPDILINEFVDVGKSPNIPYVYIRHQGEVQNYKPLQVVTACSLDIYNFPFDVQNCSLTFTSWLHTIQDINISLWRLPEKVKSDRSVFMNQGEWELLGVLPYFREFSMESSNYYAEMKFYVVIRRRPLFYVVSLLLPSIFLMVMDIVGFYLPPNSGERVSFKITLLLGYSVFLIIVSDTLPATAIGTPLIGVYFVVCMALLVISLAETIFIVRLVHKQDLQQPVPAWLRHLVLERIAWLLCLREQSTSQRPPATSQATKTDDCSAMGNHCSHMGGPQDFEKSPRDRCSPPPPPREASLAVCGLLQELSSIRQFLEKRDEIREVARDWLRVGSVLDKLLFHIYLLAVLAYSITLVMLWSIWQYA
The test can be described thus: Displacement of [3H]LY278584 from human recombinant 5-HT3 receptor at 10 uM after 1.5 hrs by scintillation counting analysis. In outline:
as §1

Test [4] deals with T3, Alpha-2C adrenergic receptor (Homo sapiens) (UniProt P18825).
T3 sequence (whole entry): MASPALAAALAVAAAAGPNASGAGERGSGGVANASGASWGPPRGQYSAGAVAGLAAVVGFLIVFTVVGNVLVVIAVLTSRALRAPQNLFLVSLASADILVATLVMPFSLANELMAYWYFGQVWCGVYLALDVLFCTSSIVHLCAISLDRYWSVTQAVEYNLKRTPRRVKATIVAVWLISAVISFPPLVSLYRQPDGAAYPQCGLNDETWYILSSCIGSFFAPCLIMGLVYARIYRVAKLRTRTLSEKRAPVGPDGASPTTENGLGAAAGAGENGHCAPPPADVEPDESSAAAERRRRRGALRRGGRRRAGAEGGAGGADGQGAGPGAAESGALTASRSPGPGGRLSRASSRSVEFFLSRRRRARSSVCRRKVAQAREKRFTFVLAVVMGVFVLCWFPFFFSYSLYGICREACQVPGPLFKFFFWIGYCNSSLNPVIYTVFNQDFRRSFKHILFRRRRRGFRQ
The test can be described thus: Displacement of [3H]clonidine from alpha2C adrenergic receptor at 10 uM after 40 mins by scintillation counting analysis. The gist of the method: as §1

Test [5] has as its target T4, Muscarinic acetylcholine receptor M4 (Homo sapiens) (UniProt P08173).
T4 sequence (whole entry): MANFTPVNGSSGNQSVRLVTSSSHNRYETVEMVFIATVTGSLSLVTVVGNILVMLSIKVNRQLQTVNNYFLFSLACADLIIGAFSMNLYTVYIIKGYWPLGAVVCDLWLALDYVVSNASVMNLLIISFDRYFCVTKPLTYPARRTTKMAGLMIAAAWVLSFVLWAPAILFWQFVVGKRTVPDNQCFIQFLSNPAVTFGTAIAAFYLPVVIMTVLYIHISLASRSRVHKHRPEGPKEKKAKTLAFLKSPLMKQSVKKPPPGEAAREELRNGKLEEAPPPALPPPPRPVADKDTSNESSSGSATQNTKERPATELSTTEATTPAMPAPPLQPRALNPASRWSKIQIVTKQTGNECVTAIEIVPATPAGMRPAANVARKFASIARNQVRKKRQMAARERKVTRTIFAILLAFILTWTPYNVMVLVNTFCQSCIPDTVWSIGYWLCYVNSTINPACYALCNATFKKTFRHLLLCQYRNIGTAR
The experiment in a line: Displacement of [3H]QNB from human recombinant M4 receptor at 10 uM after 1.5 hrs by scintillation counting analysis. In outline:
as §1

Test [6] is described as follows: Displacement of [3H]DTG from sigma 2 receptor in rat PC12 cell membrane after 2 hrs by scintillation counting. The conditions noted are these: pc-12. The format is cell membranes.
The test system of a further test is PC-12. The experiment in a line: Displacement of [3H]DTG from sigma 2 receptor in rat PC12 cell membrane at 10 uM after 2 hrs by scintillation counting. Type of test: cell membranes.
Test [7] concerns the target 5-hydroxytryptamine receptor 2A (Homo sapiens) (UniProt P28223). The test can be described thus: Displacement of [3H]ketanserin from human recombinant 5-HT2A receptor at 10 uM after 1.5 hrs by scintillation counting analysis. In outline: as §1
Test [8] deals with Sigma non-opioid intracellular receptor 1 (Rattus norvegicus) (UniProt Q9R0C9). The test can be described thus: Displacement of [3H](+)-pentazocine from sigma 1 receptor in rat brain membrane at 10 uM after 2.5 hrs by scintillation counting. Type of test: cell membranes.
The target of test [9] is T5, Muscarinic acetylcholine receptor M4 (Homo sapiens, UniProt P08173).
T5 sequence (P08173 whole entry): T4 sequence (whole entry)
The experiment in a line: Displacement of [3H]QNB from human recombinant M4 receptor after 1.5 hrs by scintillation counting analysis. The gist of the method:
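Membranes from transiently or stably transfected cell lines, run through the NIMH-PDSP program. [3H]QNB was the radioligand and atropine the reference. […] Competition curves were fitted to a three-parameter logistic to give IC50, converted to Ki by Cheng-Prusoff.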

Test [10] has as its target D(3) dopamine receptor (Homo sapiens) (UniProt P35462). The experiment in a line: Displacement of [3H]N-methylspiperone from dopamine D3 receptor at 10 uM after 1.5 hrs by scintillation counting analysis.

pKi: −log10 of the molar value.

5-hydroxytryptamine receptor 2A (Homo sapiens), sequence (P28223 whole entry): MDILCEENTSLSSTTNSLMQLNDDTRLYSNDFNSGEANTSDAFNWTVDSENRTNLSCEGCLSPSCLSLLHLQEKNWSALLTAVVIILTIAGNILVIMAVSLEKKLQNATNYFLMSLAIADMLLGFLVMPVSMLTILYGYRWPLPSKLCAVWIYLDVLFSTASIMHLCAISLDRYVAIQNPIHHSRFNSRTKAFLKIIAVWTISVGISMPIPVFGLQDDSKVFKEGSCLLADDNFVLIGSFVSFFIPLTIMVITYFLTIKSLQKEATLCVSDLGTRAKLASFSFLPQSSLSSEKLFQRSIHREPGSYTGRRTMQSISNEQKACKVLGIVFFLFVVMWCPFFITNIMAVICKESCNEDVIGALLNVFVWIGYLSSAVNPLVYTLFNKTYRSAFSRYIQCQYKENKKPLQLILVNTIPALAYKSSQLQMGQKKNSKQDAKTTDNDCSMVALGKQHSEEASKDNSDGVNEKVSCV
5-hydroxytryptamine receptor 2B (Homo sapiens), sequence (P41595 whole entry): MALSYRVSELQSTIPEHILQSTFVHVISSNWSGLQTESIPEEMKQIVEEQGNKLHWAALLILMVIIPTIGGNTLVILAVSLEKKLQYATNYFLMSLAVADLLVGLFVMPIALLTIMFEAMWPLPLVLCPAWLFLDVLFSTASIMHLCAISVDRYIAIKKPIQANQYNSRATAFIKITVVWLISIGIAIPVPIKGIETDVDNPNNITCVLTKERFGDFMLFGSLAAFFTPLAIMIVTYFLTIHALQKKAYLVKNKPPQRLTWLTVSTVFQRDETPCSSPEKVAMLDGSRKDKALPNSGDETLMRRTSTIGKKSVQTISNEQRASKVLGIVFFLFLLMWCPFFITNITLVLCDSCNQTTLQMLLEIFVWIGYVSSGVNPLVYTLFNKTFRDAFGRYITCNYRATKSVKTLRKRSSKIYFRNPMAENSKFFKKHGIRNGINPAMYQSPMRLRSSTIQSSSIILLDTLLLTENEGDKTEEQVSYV
Sigma non-opioid intracellular receptor 1 (Rattus norvegicus), sequence (Q9R0C9 whole entry): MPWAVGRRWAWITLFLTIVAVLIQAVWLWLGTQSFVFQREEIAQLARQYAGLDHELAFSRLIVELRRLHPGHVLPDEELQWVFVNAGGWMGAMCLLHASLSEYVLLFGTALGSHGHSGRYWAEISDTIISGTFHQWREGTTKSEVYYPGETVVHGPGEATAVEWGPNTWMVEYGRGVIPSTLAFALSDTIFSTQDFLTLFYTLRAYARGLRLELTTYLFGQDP
D(3) dopamine receptor (Homo sapiens), sequence (P35462 whole entry): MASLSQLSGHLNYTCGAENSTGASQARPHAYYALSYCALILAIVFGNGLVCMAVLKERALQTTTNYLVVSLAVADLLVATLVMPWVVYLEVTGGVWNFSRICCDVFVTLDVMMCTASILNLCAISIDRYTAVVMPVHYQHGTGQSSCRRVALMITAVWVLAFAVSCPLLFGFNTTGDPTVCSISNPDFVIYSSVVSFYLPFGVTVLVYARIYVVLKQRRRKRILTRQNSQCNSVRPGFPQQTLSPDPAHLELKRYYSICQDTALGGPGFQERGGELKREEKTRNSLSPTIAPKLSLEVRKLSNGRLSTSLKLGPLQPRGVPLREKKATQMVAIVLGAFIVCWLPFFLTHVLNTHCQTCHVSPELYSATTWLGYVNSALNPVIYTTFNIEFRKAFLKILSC

The inhibition is the share of the control response that was lost under treatment. For orientation: pKi means the Ki on a negative log10 scale, so that one unit is a factor of ten. Take `Cc1c(C(=O)N(CCCN2CCCCC2)c2ccccc2)oc2ccccc12`: the inhibition in test [1] was 77.7%; in test [2] it was 69.2%; in test [3] it was 2.9%; in test [4], 61.9%; in test [5] it was 43.1%; in the test on PC-12 it was 93.5%. The inhibition in [7] stood at 18.1%. The molecule also showed a pKi in test [6] of 7.80.
`COc1ccc2c(C)c(C(=O)N(CCCN3CCCCC3)c3ccccc3)oc2c1`: the inhibition came to 93.9% in test [2]; 7.3% in [3]; 49% in test [4]; 68.4% in test [5]; 97.7% in test [8]; 40.6% in [10]. Moreover, the inhibition worked out at 88.5% in the test on PC-12 and 61.2% in test [7]. Further, the figures for the pKi in [6] and in test [9] were 7.39 and less than 5.00, respectively.
As for `COc1cc2oc(C(=O)N(CCCN3CCCCC3)c3ccccc3)c(C)c2cc1OC`, the inhibition in test [2] came to 43.8%; in test [3], 64.2%; in [4], 78.9%; in [5], 54.4%; in test [8], 99.8%; in test [10] it was 38.8%. Besides, the inhibition is 81.4% in the test with PC-12 and 76.6% in test [7]. This molecule had a pKi in test [6] of 6.28.

These data come from ChEMBL document CHEMBL2203183, “Synthesis of N-phenyl-N-(3-(piperidin-1-yl)propyl)benzofuran-2-carboxamides as new selective ligands for sigma receptors” (Bioorg Med Chem, 2012).
